According to article PMC6585766 (Clinical Pharmacology in Drug Development, 2018):
Entries after “also recorded” stand apart in the source; their conditions may differ. Like-named read-outs stand apart in the source and are kept apart here.

How the values were obtained:
[1] = type: in vivo, human; details: for AUC / AUC(0-inf) / Cmax / half-life / Tmax: human, plasma, po, 4 mg; for AUC / AUC(0-inf) / Cmax / Tmax / CL/F / AUC0‐t, Ratio (%) of Geometric Mean (Impaired vs Healthy) / AUC, Ratio (%) of Geometric Mean (Impaired vs Healthy) / Cmax, Ratio (%) of Geometric Mean (Impaired vs Healthy) / tmax, Median Difference (Impaired– Healthy): single oral 4-mg dose; for AUC(0-inf): AUC (time 0 extrapolated to infinity); for half-life: t1/2, single oral 4-mg dose; for AUC0‐t, Ratio (%) of Geometric Mean (Impaired vs Healthy) / AUC, Ratio (%) of Geometric Mean (Impaired vs Healthy) / Cmax, Ratio (%) of Geometric Mean (Impaired vs Healthy): ANOVA; for tmax, Median Difference (Impaired– Healthy): nonparametric method
Method in brief: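 Male subjects (8 per group: healthy, mild, moderate, severe hepatic impairment) received a single oral 4-mg dose. Water was withheld from 60 min pre-dose to 2 h post-dose, food until at least 4 h post-dose, and CYP1A2/CYP3A modulators from 14 days prior. Plasma was sampled pre-dose to 48 h and assayed by validated LC-MS/MS. Noncompartmental parameters used actual sampling times. ANOVA (group as fixed effect) gave geometric mean ratios with 90% CI versus matched healthy subjects.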

Safety assessment = type: in vivo, human; details: single oral 4-mg dose
Method in brief: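 Open-label, multicentre study in male subjects (healthy, mild, moderate or severe hepatic impairment) given a single oral 4-mg dose. Adverse events were recorded from consent through a follow-up telephone call 7 ± 1 days after dosing, plus any reported within 28 days. Physical exams, vital signs, 12-lead ECGs and clinical laboratory tests were also done. TEAEs were tabulated by system organ class and preferred term, each subject counted once per event.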

[2] = human, cited from earlier work
[3] = fed vs fasted; ref data on file; cited from earlier work
[4] = heavy smokers (approximately 25 cigarettes per day); ref data on file; cited from earlier work
[5] = cited from earlier work
[6] = patients with relapsed and refractory multiple myeloma; cited from earlier work
[7] = administered during the period of organogenesis; no reference given; cited from earlier work
[8] = group 1 healthy subjects, n = 8, arithmetic mean (SD)
[9] = group 2 severe hepatic impairment, n = 8, arithmetic mean (SD)
[10] = group 3 moderate hepatic impairment, n = 8, arithmetic mean (SD)
[11] = group 4 mild hepatic impairment, n = 8, arithmetic mean (SD)
[12] = severe hepatic impairment group, 1 subject

## Nc1cccc2c1C(=O)N(C1CCC(=O)NC1=O)C2=O (centres unmarked) [Pomalidomide]
[1]; AUC0‐t, Geometric Mean, healthy, N = 8
  AUC: 481 ng·h/mL
[1]; AUC0‐t, Geometric Mean, mild hepatic impairment, N = 8
  AUC: 693 ng·h/mL
[1]; AUC0‐t, Geometric Mean, moderate hepatic impairment, N = 8
  AUC: 725 ng·h/mL
[1]; AUC0‐t, Geometric Mean, severe hepatic impairment, N = 8
  AUC: 762 ng·h/mL
[1]; AUC0‐t, group 1 healthy subjects, n = 8, arithmetic mean (SD)
  AUC: 493 ng·h/mL
[1]; AUC0‐t, group 2 severe hepatic impairment, n = 8, arithmetic mean (SD)
  AUC: 822 ng·h/mL
[1]; AUC0‐t, group 3 moderate hepatic impairment, n = 8, arithmetic mean (SD)
  AUC: 764 ng·h/mL
[1]; AUC0‐t, group 4 mild hepatic impairment, n = 8, arithmetic mean (SD)
  AUC: 728 ng·h/mL
[1]; [8]
  AUC(0-inf): 498 ng·h/mL
  CL/F: 8.4 (1.9) L/h
[1]; [9]
  AUC(0-inf): 908 ng·h/mL
  Cmax: 49.1 ng/mL
  half-life: 12.7 h
  CL/F: 5.4 (3.3) L/h
[1]; [10]
  AUC(0-inf): 810 ng·h/mL
  half-life: 10.1 h
  CL/F: 5.6 (2.6) L/h
[1]; [11]
  AUC(0-inf): 787 ng·h/mL
  Cmax: 56.2 ng/mL
  half-life: 10.3 h
  CL/F: 5.8 (2.2) L/h
[1]; AUC, Geometric Mean, healthy, N = 8
  AUC: 486 ng·h/mL
[1]; AUC, Geometric Mean, mild hepatic impairment, N = 8
  AUC: 734 ng·h/mL
[1]; AUC, Geometric Mean, moderate hepatic impairment, N = 8
  AUC: 764 ng·h/mL
[1]; AUC, Geometric Mean, severe hepatic impairment, N = 8
  AUC: 833 ng·h/mL
[1]; Geometric Mean, healthy, N = 8
  Cmax: 59.2 ng/mL
[1]; Geometric Mean, mild hepatic impairment, N = 8
  Cmax: 55.8 ng/mL
[1]; Geometric Mean, moderate hepatic impairment, N = 8
  Cmax: 56.2 ng/mL
[1]; Geometric Mean, severe hepatic impairment, N = 8
  Cmax: 44.9 ng/mL
[1]; Geometric Mean, healthy, N = 8, Table 4
  Tmax: 1.5 h
[1]; Geometric Mean, mild hepatic impairment, N = 8, Table 4
  Tmax: 2.25 h
[1]; Geometric Mean, moderate hepatic impairment, N = 8, Table 4
  Tmax: 2.38 h
[1]; Geometric Mean, severe hepatic impairment, N = 8, Table 4
  Tmax: 2.5 h
[1]; group 1 healthy subjects, n = 8, median (min, max)
  Tmax: 1.5 h
[1]; group 2 severe hepatic impairment, n = 8, median (min, max)
  Tmax: 2.5 h
[1]; group 3 moderate hepatic impairment, n = 8, median (min, max)
  Tmax: 2.25 h
[1]; group 4 mild hepatic impairment, n = 8, median (min, max)
  Tmax: 2 h
[1]; mild hepatic impairment vs healthy
  increase of pomalidomide exposure: approximately 50%
[1]; moderate hepatic impairment vs healthy
  increase of pomalidomide exposure: approximately 60%
[1]; severe hepatic impairment vs healthy
  increase of pomalidomide exposure: approximately 70%
[1]; mild vs healthy
  AUC0‐t, Ratio (%) of Geometric Mean (Impaired vs Healthy): 143.9%
  AUC, Ratio (%) of Geometric Mean (Impaired vs Healthy): 151.2%
  Cmax, Ratio (%) of Geometric Mean (Impaired vs Healthy): 94.2%
  tmax, Median Difference (Impaired– Healthy): 1.0 h
[1]; moderate vs healthy
  AUC0‐t, Ratio (%) of Geometric Mean (Impaired vs Healthy): 150.6%
  AUC, Ratio (%) of Geometric Mean (Impaired vs Healthy): 157.5%
  Cmax, Ratio (%) of Geometric Mean (Impaired vs Healthy): 94.8%
  tmax, Median Difference (Impaired– Healthy): 1.0 h
[1]; severe vs healthy
  AUC0‐t, Ratio (%) of Geometric Mean (Impaired vs Healthy): 158.4%
  AUC, Ratio (%) of Geometric Mean (Impaired vs Healthy): 171.5%
  Cmax, Ratio (%) of Geometric Mean (Impaired vs Healthy): 75.8%
  tmax, Median Difference (Impaired– Healthy): 0.75 h
Safety assessment; all 32 subjects
  total number of TEAEs: 8
Safety assessment; all subjects
  clinically significant clinical laboratory, vital sign, or ECG results: No subject had a clinical laboratory, vital sign, or ECG result that was considered clinically significant or reported as a TEAE
  deaths, SAEs, TEAEs leading to discontinuation: No deaths, SAEs, or TEAEs leading to discontinuation were reported; also recorded: No deaths or other SAEs were reported and no subjects were discontinued; also recorded: no deaths and no subject discontinued due to a TEAE
  severity of TEAEs: All TEAEs were mild in severity except for 1 subject in the moderate hepatic impairment group with the moderate TEAE of bronchitis
Safety assessment; healthy subjects
  TEAEs reported: No TEAEs
Safety assessment; healthy subjects and subjects with severe, moderate, or mild hepatic impairment
  safety and tolerability: safe and well tolerated
Safety assessment; mild hepatic impairment group, 2 subjects
  subjects reporting at least 1 TEAE related to pomalidomide: 25.0%
Safety assessment; mild hepatic impairment group, 4 subjects
  subjects reporting TEAEs: 50.0%
Safety assessment; moderate hepatic impairment group, 1 subject
  subjects reporting TEAEs: 12.5%
Safety assessment; overall, 3 subjects (diarrhea, nausea, headache, flushing)
  subjects reporting at least 1 TEAE related to pomalidomide: 9.4%
Safety assessment; overall, 6 of 32 subjects
  subjects reporting TEAEs: 18.8%
Safety assessment; [12]
  subjects reporting TEAEs: 12.5%
  subjects reporting at least 1 TEAE related to pomalidomide: 12.5%
[2]
  clearance pathway: CYP–mediated hydroxylation with subsequent glucuronidation: 43 % of the dose
  unchanged pomalidomide in urine: 2.2 % of the dose
[2]; oral
  total [14C]‐radioactivity recovered in feces: 15.5%
  total [14C]‐radioactivity recovered in urine: 72.8%
[2]; oral, urine plus feces
  recovery of total [14C]‐radioactivity: approximately 88 % of the administered dose
[2]; samples collected during the 96‐hour postdose period
  unchanged pomalidomide in feces: 7.7 % of the dose
[2]; share of the dose
  clearance pathway: excretion of unchanged drug: 10%
  clearance pathway: glutarimide ring hydrolysis: 25%
[3]
  decrease of AUC by food: 8%
[4]
  AUC lower in heavy smokers than in nonsmokers: 30%
  Cmax higher in heavy smokers than in nonsmokers: 14.4%
[5]; co‐administration of a strong CYP1A2 inhibitor in the presence of a strong CYP3A inhibitor
  effect on exposure of pomalidomide: approximately doubled
[5]; co‐administration of a strong CYP3A inhibitor or inducer or a P‐glycoprotein inhibitor
  effect on exposure to pomalidomide: no clinically relevant effect
[6]
  nonrenal routes as share of pomalidomide total body clearance: approximately 70%
[7]
  teratogenicity: teratogenic
